{"data": "Assay results pooled from the literature", "organism": "Bacillus subtilis", "effect on": "microbial growth", "note": "Lines come from different studies, so protocols differ."}
{"Structure (SMILES)": "C/C=C(\\C)c1cc(O)c(C)c(OC(=O)c2c(C)cc(O)c(Cl)c2O)c1", "method": "broth dilution", "strain": "BS01", "MIC": "4 µg/mL"}
{"Structure (SMILES)": "CC1=NN(CNC(=O)c2ccccc2)C(=O)C1=NNn1c(-c2ccccc2)nc2ccccc2c1=O", "method": "broth dilution", "time": "24 h", "MIC": "51.9 µM"}
{"Structure (SMILES)": "O=C(O)c1ccc(-n2cc(/C=N/Nc3cccc(Cl)c3F)c(-c3cccc(F)c3)n2)cc1", "strain": "ATCC6623", "MIC": "1.56 µg/mL"}
{"Structure (SMILES)": "CCCC[P+](/C=C(/c1ccccc1)c1cc(Cl)ccc1O)(CCCC)CCCC", "time": "21 h", "MIC": "10 µM"}
{"Structure (SMILES)": "COc1cccc(NCc2ccc(Oc3ccccn3)cc2)c1", "MIC": "1.6 µg/mL"}
{"Structure (SMILES)": "O=C(O)CN1C(=O)/C(=C/c2ccc(-c3ccc(N(c4ccccc4)c4ccccc4)cc3)c3ccccc23)SC1=S", "method": "broth dilution", "strain": "ATCC6633", "MIC": "500 µg/mL"}
{"Structure (SMILES)": "CC1=NN(CNc2ccc(Cl)cc2)C(=O)C1=NNn1c(-c2ccccc2)nc2ccccc2c1=O", "method": "broth dilution", "time": "24 h", "MIC": "103 µM"}
{"Structure (SMILES)": "Fc1ccccc1NCc1ccc(Oc2ccccn2)cc1", "MIC": "1.8 µg/mL"}
{"Structure (SMILES)": "O=C(O)c1ccc(-n2cc(/C=N/Nc3ccc(Br)cc3)c(-c3cccc(F)c3)n2)cc1", "strain": "ATCC6623", "MIC": "12.5 µg/mL"}
{"Structure (SMILES)": "O=C1NC(=S)S/C1=C\\c1ccc(-c2ccc(N(c3ccccc3)c3ccccc3)cc2)cc1", "method": "broth dilution", "strain": "ATCC6633", "MIC": "1000 µg/mL"}
{"Structure (SMILES)": "C[n+]1c(/C=C/c2ccc(O)cc2)cc(/C=C2\\Sc3ccccc3N2CCCN2CCCC2)c2ccccc21.[I-]", "method": "broth dilution", "strain": "168", "MIC": "16 µg/mL"}
{"Structure (SMILES)": "O=C(O)CN1C(=O)/C(=C/c2ccc(-c3ccc(N(c4ccccc4)c4ccccc4)cc3)c3ccccc23)NC1=S", "method": "broth dilution", "strain": "ATCC6633", "MIC": "> 1000 µg/mL"}
{"Structure (SMILES)": "NC[C@H]1O[C@H](O[C@H]2[C@H](O)[C@@H](O[C@H]3O[C@H](CO)[C@@H](O)[C@H](N)[C@H]3O)[C@H](N)C[C@@H]2N)[C@H](N)C[C@@H]1O", "strain": "168", "MIC": "1.2 µg/mL"}
{"Structure (SMILES)": "CNC(=O)c1cc(Oc2ccc(NC(=O)Nc3ccc(Cl)c(C(F)(F)F)c3)cc2)ccn1", "strain": "168", "MIC": "5 µM"}
{"Structure (SMILES)": "Clc1ccccc1NCc1ccc(Oc2ccccn2)cc1", "MIC": "1.8 µg/mL"}
{"Structure (SMILES)": "CCCCCC[P+](/C=C(/c1ccccc1)c1cc(Cl)ccc1OC)(CCCCCC)CCCCCC", "time": "21 h", "MIC": "2 µM"}
{"Structure (SMILES)": "COc1cccc(OC)c1C(=O)N[C@@H]1C(=O)N2[C@@H]1SC(C)(C)[C@@H]2C(=O)O", "method": "broth dilution", "strain": "168", "MIC": "0.625 µg/mL"}
{"Structure (SMILES)": "O=C(O)c1ccc(-n2cc(/C=N/Nc3c(F)c(F)c(F)c(F)c3F)c(-c3cccc(F)c3)n2)cc1", "strain": "ATCC6623", "MIC": "6.25 µg/mL"}
{"Structure (SMILES)": "CSc1ccc(/C=C/c2cc(/C=C3\\Sc4ccccc4N3CCCN3CCCC3)c3ccccc3[n+]2C)cc1.[I-]", "method": "broth dilution", "strain": "168", "MIC": "16 µg/mL"}
{"Structure (SMILES)": "O=C(O)c1ccc(-n2cc(/C=N/Nc3ccc(Cl)cc3Cl)c(-c3cccc(F)c3)n2)cc1", "strain": "ATCC6623", "MIC": "1.56 µg/mL"}
